# Laboratory results: ChEMBL document CHEMBL4422684, “Identification of novel lysine demethylase 5-selective inhibitors by inhibitor-based fragment merging strategy” (Bioorg Med Chem, 2019)
# The source made the active and inactive calls. No cut-off for these calls is given here.
# Biological target: Lysine-specific demethylase 6B (Homo sapiens, UniProt O15054)
# Test: Inhibition of human C-terminal FLAG-tagged KDM6B (1043 to end residues) expressed in baculovirus infected Sf9 insect cells at 50 uM using H3(21-44)-K27(Me3)-GK(Biotin)/2-OG as substrate measured after 1 hr by Alphalisa assay relative to control
# Conditions: not given
# How it was run: (§1)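 AlphaLISA demethylase assay in 50 mM HEPES pH 7.5, 0.1% BSA, 0.01% Tween 20 with DMSO. Enzyme and inhibitor combined, then peptide plus 2-OG (50 µM), Fe(II) (5 µM) and ascorbate (100 µM) in the added mix; 1 h at room temperature with shaking.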
# Sequence of Lysine-specific demethylase 6B (O15054 whole entry): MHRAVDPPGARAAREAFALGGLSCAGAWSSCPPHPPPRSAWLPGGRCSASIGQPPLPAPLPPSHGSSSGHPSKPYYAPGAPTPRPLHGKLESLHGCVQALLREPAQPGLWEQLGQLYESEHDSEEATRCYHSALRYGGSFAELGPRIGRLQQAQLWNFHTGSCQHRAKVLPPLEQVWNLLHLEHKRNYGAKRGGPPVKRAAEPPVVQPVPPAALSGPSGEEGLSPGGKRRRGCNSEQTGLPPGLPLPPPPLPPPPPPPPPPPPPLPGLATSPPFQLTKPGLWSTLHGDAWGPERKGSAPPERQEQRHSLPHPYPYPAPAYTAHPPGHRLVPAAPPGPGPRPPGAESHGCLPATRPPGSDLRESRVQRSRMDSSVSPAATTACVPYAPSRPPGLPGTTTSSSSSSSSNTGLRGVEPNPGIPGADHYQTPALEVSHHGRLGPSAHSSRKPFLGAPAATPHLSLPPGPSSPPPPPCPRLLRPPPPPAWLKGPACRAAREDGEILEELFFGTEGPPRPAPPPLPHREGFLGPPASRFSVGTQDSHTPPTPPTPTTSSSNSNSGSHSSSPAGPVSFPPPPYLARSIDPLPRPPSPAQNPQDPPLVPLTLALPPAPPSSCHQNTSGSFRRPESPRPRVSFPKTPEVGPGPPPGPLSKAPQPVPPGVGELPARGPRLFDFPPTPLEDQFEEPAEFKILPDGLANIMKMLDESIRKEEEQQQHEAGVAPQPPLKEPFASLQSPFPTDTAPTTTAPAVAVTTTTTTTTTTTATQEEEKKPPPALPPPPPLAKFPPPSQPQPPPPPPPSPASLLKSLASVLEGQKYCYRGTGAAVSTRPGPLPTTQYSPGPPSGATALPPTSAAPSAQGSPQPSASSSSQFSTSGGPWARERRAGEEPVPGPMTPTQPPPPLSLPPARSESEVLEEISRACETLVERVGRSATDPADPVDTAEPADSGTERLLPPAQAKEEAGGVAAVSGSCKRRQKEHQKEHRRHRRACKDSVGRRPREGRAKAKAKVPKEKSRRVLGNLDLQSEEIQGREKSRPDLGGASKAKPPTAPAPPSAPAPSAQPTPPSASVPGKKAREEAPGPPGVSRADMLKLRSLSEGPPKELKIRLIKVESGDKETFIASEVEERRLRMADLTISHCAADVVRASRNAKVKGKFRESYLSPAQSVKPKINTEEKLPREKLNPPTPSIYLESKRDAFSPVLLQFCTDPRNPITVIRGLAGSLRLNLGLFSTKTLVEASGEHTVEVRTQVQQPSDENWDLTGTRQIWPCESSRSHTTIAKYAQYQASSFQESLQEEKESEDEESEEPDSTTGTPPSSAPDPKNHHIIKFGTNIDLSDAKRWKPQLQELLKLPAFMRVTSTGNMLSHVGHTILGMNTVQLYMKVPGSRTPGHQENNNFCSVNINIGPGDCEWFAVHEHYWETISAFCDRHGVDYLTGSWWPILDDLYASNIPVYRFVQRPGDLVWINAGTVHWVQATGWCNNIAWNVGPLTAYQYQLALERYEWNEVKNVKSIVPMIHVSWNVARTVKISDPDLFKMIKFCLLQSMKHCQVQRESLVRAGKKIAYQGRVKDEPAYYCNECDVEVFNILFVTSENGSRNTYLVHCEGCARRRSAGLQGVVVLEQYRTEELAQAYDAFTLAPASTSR
row,SMILES,inhibition
1,CCCCCCN(C)CCc1ccc(-c2[nH]c3c(C#N)cnn3c(=O)c2C(C)C)cc1,22.7%
2,CCCCCCN(C)Cc1ccc(-c2[nH]c3c(C#N)cnn3c(=O)c2C(C)C)cc1,29.1%
3,CCCCCN(C)CCCCC(=O)N(O)CCC(=O)O,17.8%

# Tested on: MDA-MB-231
# Test: Growth inhibition of human MDA-MB-231 cells at 50 uM after 72 hrs by Alamar blue staining based fluorescence assay
# Format: functional, cell-based
# Conditions: not given
# How it was run: (§2)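 A549 or MDA-MB-231 cells seeded at 2 × 10^3 per well, left 24 h at 37 °C, then given compounds in medium for 72 h at 37 °C, 5% CO2. AlamarBlue added for a further 3 h at 37 °C; fluorescence read at ex 540/em 590 nm and % growth calculated from it. A549 in RPMI1640/10% FBS; MDA-MB-231 in L-15 with 2 mM glutamine/10% FBS.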
row,SMILES,growth inhibition (GI)
1,CCCCCCN(C)CCc1ccc(-c2[nH]c3c(C#N)cnn3c(=O)c2C(C)C)cc1,Active
2,CCCCCCN(C)Cc1ccc(-c2[nH]c3c(C#N)cnn3c(=O)c2C(C)C)cc1,Active
3,CC(C)c1c(-c2ccccc2)[nH]c2c(C#N)cnn2c1=O,Active

# Biological target: T1, Lysine-specific demethylase 5A (Homo sapiens, UniProt P29375)
# Test: Inhibition of human C-terminal FLAG-tagged KDM5A (1 to 1090 residues) expressed in baculovirus infected Sf9 insect cells using H3(1-21)K4(Me3)-GGK(Biotin)/2-OG as substrate measured after 1 hr by Alphalisa assay
# Conditions: not given
# How it was run: as §1
# T1 sequence (P29375 whole entry, the tested form may be a part): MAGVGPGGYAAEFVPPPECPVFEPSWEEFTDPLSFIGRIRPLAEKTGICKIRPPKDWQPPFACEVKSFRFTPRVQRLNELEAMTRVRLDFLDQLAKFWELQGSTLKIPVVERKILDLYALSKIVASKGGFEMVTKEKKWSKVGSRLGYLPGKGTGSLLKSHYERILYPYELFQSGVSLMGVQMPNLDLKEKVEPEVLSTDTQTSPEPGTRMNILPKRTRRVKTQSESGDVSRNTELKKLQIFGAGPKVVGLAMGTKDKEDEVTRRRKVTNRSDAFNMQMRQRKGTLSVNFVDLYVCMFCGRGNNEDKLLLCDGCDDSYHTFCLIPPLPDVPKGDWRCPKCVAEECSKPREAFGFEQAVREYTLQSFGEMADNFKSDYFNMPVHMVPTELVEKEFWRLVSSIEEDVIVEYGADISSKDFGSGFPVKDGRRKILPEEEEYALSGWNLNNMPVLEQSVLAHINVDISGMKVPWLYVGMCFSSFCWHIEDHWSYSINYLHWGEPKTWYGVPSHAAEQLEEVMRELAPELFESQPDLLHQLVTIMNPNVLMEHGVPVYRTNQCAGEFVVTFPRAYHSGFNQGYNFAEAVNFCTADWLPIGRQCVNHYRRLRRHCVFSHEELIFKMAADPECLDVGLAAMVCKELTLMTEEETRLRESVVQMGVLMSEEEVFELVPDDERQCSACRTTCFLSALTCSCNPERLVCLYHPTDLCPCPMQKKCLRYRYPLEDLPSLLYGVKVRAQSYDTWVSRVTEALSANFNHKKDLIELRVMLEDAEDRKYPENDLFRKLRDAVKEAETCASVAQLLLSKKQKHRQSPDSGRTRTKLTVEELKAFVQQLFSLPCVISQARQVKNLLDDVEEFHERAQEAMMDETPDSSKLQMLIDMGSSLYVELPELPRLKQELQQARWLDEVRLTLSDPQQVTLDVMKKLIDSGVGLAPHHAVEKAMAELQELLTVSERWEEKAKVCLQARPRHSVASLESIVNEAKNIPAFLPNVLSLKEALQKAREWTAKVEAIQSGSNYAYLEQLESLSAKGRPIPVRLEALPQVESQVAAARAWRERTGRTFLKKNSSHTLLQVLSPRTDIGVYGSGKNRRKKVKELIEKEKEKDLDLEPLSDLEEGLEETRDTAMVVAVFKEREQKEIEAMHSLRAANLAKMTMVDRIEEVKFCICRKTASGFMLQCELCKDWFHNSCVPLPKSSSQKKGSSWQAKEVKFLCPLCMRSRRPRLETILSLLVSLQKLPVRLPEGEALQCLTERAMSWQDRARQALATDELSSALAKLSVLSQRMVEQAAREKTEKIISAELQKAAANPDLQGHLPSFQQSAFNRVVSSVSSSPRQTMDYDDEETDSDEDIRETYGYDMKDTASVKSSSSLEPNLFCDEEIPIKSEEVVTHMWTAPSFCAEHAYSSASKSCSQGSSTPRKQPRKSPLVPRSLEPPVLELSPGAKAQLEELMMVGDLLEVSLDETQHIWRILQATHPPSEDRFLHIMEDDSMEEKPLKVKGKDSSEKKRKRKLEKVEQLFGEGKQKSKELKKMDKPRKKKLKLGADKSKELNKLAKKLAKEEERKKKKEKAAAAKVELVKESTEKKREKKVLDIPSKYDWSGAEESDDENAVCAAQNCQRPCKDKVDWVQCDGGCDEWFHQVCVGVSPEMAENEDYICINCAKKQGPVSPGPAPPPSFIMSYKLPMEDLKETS
row,SMILES,IC50
1,CCCCCCN(C)CCc1ccc(-c2[nH]c3c(C#N)cnn3c(=O)c2C(C)C)cc1,4.37 nM
2,CCCCCCN(C)Cc1ccc(-c2[nH]c3c(C#N)cnn3c(=O)c2C(C)C)cc1,22.7 nM
3,CCCCCN(C)CCCCC(=O)N(O)CCC(=O)O,2700 nM

# Biological target: T1, Lysine-specific demethylase 5A
# Test: Inhibition of KDM5A in human A549 cells assessed as increase in H3K4me3 levels after 48 hrs by Western blot analysis
# Format: cell-based
# Conditions: not given
# How it was run: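 A549 cells (5 × 10^5 per 2 mL well, RPMI1640 with 10% heat-inactivated FBS) exposed 48 h to compounds at 1, 5 or 25 µM. SDS lysates normalised by BCA, separated on 5-20% SDS-PAGE, blotted to PVDF, blocked in 5% milk/TBS-T, probed for H3K4me3, H3K9me3, H3K27me3 and total H3, detected by HRP chemiluminescence.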
row,SMILES,inhibition
1,CCCCCCN(C)CCc1ccc(-c2[nH]c3c(C#N)cnn3c(=O)c2C(C)C)cc1,Dose-dependent effect
2,CCCCCCN(C)Cc1ccc(-c2[nH]c3c(C#N)cnn3c(=O)c2C(C)C)cc1,Dose-dependent effect
3,CC(C)c1c(-c2ccccc2)[nH]c2c(C#N)cnn2c1=O,Dose-dependent effect

# Tested on: A549
# Test: Growth inhibition of human A549 cells at 50 uM after 72 hrs by Alamar blue staining based fluorescence assay
# Format: functional, cell-based
# Conditions: not given
# How it was run: as §2
row,SMILES,growth inhibition (GI)
1,CCCCCCN(C)CCc1ccc(-c2[nH]c3c(C#N)cnn3c(=O)c2C(C)C)cc1,Active
2,CCCCCCN(C)Cc1ccc(-c2[nH]c3c(C#N)cnn3c(=O)c2C(C)C)cc1,Active
3,CC(C)c1c(-c2ccccc2)[nH]c2c(C#N)cnn2c1=O,inactive

# Biological target: T2, Lysine-specific demethylase 2A (Homo sapiens) (UniProt Q9Y2K7)
# T2 sequence (whole entry): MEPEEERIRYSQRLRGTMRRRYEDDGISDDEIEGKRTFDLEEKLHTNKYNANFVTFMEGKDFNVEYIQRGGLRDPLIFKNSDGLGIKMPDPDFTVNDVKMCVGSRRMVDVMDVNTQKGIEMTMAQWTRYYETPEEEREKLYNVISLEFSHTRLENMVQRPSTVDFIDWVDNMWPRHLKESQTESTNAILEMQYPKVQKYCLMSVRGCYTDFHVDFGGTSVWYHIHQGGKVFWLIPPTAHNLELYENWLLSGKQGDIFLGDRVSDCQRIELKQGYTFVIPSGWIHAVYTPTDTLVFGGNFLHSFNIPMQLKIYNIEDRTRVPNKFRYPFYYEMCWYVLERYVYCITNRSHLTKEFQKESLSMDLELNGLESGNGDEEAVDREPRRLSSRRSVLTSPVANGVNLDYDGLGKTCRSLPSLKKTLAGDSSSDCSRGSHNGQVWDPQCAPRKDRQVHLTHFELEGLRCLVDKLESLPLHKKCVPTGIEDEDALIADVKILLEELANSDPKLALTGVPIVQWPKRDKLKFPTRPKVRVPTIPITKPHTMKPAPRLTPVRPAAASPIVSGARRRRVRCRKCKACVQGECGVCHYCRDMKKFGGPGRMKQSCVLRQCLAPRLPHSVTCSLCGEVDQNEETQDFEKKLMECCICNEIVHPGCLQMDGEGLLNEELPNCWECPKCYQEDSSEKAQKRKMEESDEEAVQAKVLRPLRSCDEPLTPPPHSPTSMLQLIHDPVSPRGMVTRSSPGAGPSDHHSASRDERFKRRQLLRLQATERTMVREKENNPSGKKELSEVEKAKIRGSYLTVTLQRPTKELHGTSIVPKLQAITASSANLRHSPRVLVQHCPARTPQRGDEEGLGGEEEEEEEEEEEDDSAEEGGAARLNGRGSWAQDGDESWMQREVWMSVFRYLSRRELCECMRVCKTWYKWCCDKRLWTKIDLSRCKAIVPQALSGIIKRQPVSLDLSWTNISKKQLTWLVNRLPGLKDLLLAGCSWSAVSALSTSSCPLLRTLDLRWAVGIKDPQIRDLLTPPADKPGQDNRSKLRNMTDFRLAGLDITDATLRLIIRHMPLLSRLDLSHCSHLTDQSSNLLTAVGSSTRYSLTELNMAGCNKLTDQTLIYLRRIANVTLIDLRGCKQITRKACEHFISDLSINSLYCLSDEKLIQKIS
# Test: Inhibition of human N-terminal FLAG/Avi-tagged KDM2A (2 to 700 residues) expressed in baculovirus infected Sf9 insect cells at 50 uM using H3(21-44)-K36(Me2)-GK(Biotin)/2-OG as substrate measured after 1 hr by Alphalisa assay relative to control
# Conditions: not given
# How it was run: as §1
row,SMILES,inhibition
1,CCCCCCN(C)CCc1ccc(-c2[nH]c3c(C#N)cnn3c(=O)c2C(C)C)cc1,38.4%
2,CCCCCCN(C)Cc1ccc(-c2[nH]c3c(C#N)cnn3c(=O)c2C(C)C)cc1,13.4%
3,CC(C)c1c(-c2ccccc2)[nH]c2c(C#N)cnn2c1=O,25.7%
4,CCCCCN(C)CCCCC(=O)N(O)CCC(=O)O,51.7%

# Tested on: A549
# Test: Growth inhibition of human A549 cells after 72 hrs by Alamar blue staining based fluorescence assay
# Format: functional
# Conditions: A549, 72 h
# How it was run: as §2
row,SMILES,GI50
1,CCCCCCN(C)CCc1ccc(-c2[nH]c3c(C#N)cnn3c(=O)c2C(C)C)cc1,29600 nM
2,CCCCCCN(C)Cc1ccc(-c2[nH]c3c(C#N)cnn3c(=O)c2C(C)C)cc1,40000 nM
3,CC(C)c1c(-c2ccccc2)[nH]c2c(C#N)cnn2c1=O,> 50000 nM

# Biological target: T1, Lysine-specific demethylase 5A
# Test: Inhibition of human C-terminal FLAG-tagged KDM5A (1 to 1090 residues) expressed in baculovirus infected Sf9 insect cells at 1 uM using H3(1-21)K4(Me3)-GGK(Biotin)/2-OG as substrate measured after 1 hr by Alphalisa assay relative to control
# Conditions: not given
# How it was run: as §1
row,SMILES,inhibition
1,CCCCCCN(C)Cc1ccc(-c2[nH]c3c(C#N)cnn3c(=O)c2C(C)C)cc1,97.9%
2,CC(C)c1c(-c2ccccc2)[nH]c2c(C#N)cnn2c1=O,68.9%
3,CCCCCN(C)CCCCC(=O)N(O)CCC(=O)O,30.8%

# Biological target: Lysine-specific demethylase 5C (Homo sapiens, UniProt P41229)
# Test: Inhibition of full-length human N-terminal FLAG/His-tagged KDM5C (2 to 1560 residues) expressed in baculovirus infected Sf9 insect cells using H3(1-21)K4(Me3)-GGK(Biotin)/2-OG as substrate measured after 1 hr by Alphalisa assay
# Conditions: not given
# How it was run: as §1
# Sequence of Lysine-specific demethylase 5C (P41229 whole entry, the tested form may be a part): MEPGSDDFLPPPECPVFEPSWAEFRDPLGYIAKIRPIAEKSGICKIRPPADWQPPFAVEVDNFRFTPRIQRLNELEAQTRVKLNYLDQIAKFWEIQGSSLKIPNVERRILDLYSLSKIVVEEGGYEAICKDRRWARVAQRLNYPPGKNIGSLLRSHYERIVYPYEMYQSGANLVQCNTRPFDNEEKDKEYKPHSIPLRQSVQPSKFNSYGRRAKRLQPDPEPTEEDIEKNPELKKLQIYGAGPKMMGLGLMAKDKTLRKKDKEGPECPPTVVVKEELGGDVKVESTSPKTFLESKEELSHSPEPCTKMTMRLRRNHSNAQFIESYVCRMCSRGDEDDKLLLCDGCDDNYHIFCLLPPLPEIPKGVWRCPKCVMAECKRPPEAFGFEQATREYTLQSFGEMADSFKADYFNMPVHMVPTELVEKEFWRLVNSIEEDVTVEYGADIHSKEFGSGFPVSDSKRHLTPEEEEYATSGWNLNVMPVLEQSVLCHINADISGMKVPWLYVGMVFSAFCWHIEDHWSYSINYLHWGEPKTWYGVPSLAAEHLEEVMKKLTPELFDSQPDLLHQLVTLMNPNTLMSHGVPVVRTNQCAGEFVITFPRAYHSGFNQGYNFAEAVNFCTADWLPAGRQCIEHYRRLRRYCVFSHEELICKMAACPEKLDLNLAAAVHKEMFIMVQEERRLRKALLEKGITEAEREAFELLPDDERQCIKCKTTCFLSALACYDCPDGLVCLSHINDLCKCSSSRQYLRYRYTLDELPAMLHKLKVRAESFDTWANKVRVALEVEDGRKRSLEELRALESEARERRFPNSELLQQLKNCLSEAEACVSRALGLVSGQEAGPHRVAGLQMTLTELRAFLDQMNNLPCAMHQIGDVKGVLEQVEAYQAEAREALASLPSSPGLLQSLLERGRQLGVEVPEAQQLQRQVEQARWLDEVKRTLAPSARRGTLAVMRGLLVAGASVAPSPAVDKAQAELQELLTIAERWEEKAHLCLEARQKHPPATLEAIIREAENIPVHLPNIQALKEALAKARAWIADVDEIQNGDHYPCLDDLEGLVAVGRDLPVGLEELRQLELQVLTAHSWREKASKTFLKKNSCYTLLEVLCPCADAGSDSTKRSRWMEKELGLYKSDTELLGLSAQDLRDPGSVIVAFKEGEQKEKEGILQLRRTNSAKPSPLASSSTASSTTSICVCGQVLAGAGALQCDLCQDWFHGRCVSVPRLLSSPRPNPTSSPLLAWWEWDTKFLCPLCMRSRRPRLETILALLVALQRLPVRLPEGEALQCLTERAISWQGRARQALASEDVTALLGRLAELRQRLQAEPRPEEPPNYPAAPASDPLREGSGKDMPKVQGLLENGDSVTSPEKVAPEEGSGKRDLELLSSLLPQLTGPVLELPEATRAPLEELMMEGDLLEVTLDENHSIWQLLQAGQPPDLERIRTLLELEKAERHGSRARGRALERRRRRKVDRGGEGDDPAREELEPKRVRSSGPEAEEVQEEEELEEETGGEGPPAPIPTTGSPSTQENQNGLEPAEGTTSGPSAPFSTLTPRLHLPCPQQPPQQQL
row,SMILES,IC50
1,CCCCCCN(C)CCc1ccc(-c2[nH]c3c(C#N)cnn3c(=O)c2C(C)C)cc1,6.24 nM
2,CCCCCCN(C)Cc1ccc(-c2[nH]c3c(C#N)cnn3c(=O)c2C(C)C)cc1,5.84 nM
3,CC(C)c1c(-c2ccccc2)[nH]c2c(C#N)cnn2c1=O,3010 nM
4,CCCCCN(C)CCCCC(=O)N(O)CCC(=O)O,28900 nM
